The subject of test [1] is HeLa. Put plainly: Inhibition of autophagy in human HeLa cells assessed as induction of LC3-I protein accumulation at 4 uM incubated for 24 hrs by immunoblotting method. The test is classed as functional, cell-based. Put shortly: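 HeLa cells were grown in DMEM with 10% FBS to about 50% confluency, then given 4 µM compound or DMSO for 24 h. Cold-PBS wash, lysis in TBS pH 7.6 with 1% Triton-X, 0.2% SDS and protease/phosphatase inhibitors. Lysates were protein-normalized and immunoblotted for LC3-I/LC3-II, with actin as loading control.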
(In general: Immunoblotting shows a protein as a band on a membrane.)

The target of test [2] is Calcium/calmodulin-dependent protein kinase kinase 2 (Homo sapiens) (UniProt Q96RR4). Description: Inhibition of CAMKKB (unknown origin) at 2 uM by radioactive filter-binding assay. Put shortly: (§1)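 Panel profiling of one compound against 50 kinases, carried out in duplicate at the International Centre for Protein Kinase Profiling. Radioactive filter-binding format.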
Calcium/calmodulin-dependent protein kinase kinase 2 (Homo sapiens), sequence (Q96RR4 2-588 limits assumed): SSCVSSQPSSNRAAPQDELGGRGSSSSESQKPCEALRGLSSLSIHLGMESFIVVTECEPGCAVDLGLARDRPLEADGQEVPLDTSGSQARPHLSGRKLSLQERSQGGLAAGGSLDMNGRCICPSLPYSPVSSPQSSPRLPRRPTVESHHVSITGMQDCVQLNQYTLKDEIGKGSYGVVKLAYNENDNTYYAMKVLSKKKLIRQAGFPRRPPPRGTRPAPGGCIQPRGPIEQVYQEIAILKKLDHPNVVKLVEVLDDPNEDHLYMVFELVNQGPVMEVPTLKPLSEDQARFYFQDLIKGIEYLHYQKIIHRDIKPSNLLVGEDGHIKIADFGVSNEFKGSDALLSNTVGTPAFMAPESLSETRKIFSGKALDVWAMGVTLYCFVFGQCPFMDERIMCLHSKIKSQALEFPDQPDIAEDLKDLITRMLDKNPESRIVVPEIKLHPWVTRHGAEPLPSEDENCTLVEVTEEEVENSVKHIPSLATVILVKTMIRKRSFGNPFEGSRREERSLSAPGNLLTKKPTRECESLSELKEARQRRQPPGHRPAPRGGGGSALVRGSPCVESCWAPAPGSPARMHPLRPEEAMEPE
The target in test [3] is Tyrosine-protein kinase SYK (Homo sapiens) (UniProt P43405). Put plainly: Inhibition of SYK (unknown origin) at 2 uM by radioactive filter-binding assay. Put shortly: as §1
Test [4] deals with Serine/threonine-protein kinase TBK1 (Homo sapiens) (UniProt Q9UHD2). Description: Inhibition of TBK1 (unknown origin) at 2 uM by radioactive filter-binding assay. Put shortly: as §1
For test [5], the target named is High affinity nerve growth factor receptor (Homo sapiens) (UniProt P04629). Put plainly: Inhibition of TRKA (unknown origin) at 2 uM by radioactive filter-binding assay. Put shortly:
as §1

Test [6] addresses Interleukin-1 receptor-associated kinase 4 (Homo sapiens) (UniProt Q9NWZ3). Put plainly: Inhibition of IRAK4 (unknown origin) at 2 uM by radioactive filter-binding assay. Put shortly: as §1
Test [7] deals with T1, Vascular endothelial growth factor receptor (Homo sapiens) (UniProt P17948+P35916+P35968). Put plainly: Inhibition of VEGFR (unknown origin) at 2 uM by radioactive filter-binding assay. Type of test: protein assay. Put shortly: as §1
For test [8], the target named is Serine/threonine-protein kinase D1 (Homo sapiens) (UniProt Q15139). Put plainly: Inhibition of PKD1 (unknown origin) at 2 uM by radioactive filter-binding assay. Put shortly:
as §1

In test [9] the target is T2, AMP-activated protein kinase, AMPK (Homo sapiens) (UniProt P54646+O43741+P54619+Q9UGJ0+Q9Y478+Q13131+Q9UGI9). Description: Inhibition of AMPK (unknown origin) at 2 uM by radioactive filter-binding assay. Type of test: protein-complex assay. Put shortly: as §1
The target of test [10] is Serine/threonine-protein kinase N2 (Homo sapiens) (UniProt Q16513). Description: Inhibition of PRK2 (unknown origin) at 250 nM by radioactive filter-binding assay. Put shortly: as §1
Test [11] has as its target SRSF protein kinase 1 (Homo sapiens) (UniProt Q96SB4). Put plainly: Inhibition of SRPK1 (unknown origin) at 250 nM by radioactive filter-binding assay. Put shortly:
as §1

Test [12] has as its target Glycogen synthase kinase-3 beta (Homo sapiens) (UniProt P49841). Description: Inhibition of GSK3beta (unknown origin) at 250 nM by radioactive filter-binding assay. Put shortly:
as §1

The target of test [13] is Tyrosine-protein kinase SYK (Homo sapiens) (UniProt P43405). Description: Inhibition of SYK (unknown origin) at 250 nM by radioactive filter-binding assay. Put shortly:
as §1

Test [14] has as its target Tyrosine-protein kinase BTK (Homo sapiens) (UniProt Q06187). Description: Inhibition of BTK (unknown origin) at 250 nM by radioactive filter-binding assay. Put shortly:
as §1

In test [15] the target is Serine/threonine-protein kinase Chk2 (Homo sapiens) (UniProt O96017). Put plainly: Inhibition of CHK2 (unknown origin) at 250 nM by radioactive filter-binding assay. Put shortly: as §1
Test [16] has as its target Serine/threonine-protein kinase Sgk1 (Homo sapiens) (UniProt O00141). Put plainly: Inhibition of SGK1 (unknown origin) at 250 nM by radioactive filter-binding assay. Put shortly:
as §1

In test [17] the target is Ribosomal protein S6 kinase alpha-1 (Homo sapiens) (UniProt Q15418). Put plainly: Inhibition of RSK1 (unknown origin) at 250 nM by radioactive filter-binding assay. Put shortly: as §1
In test [18] the target is Proto-oncogene tyrosine-protein kinase Src (Homo sapiens) (UniProt P12931). Description: Inhibition of SRC (unknown origin) at 250 nM by radioactive filter-binding assay. Put shortly:
as §1

Test [19] concerns the target Serine/threonine-protein kinase D1 (Homo sapiens) (UniProt Q15139). Put plainly: Inhibition of PKD1 (unknown origin) at 250 nM by radioactive filter-binding assay. Put shortly: as §1
Test [20] concerns the target Mitogen-activated protein kinase kinase kinase 11 (Homo sapiens) (UniProt Q16584). Put plainly: Inhibition of MLK3 (unknown origin) at 250 nM by radioactive filter-binding assay. Put shortly: as §1
Test [21] has as its target Tyrosine-protein kinase JAK2 (Homo sapiens) (UniProt O60674). Put plainly: Inhibition of JAK2 (unknown origin) at 250 nM by radioactive filter-binding assay. Put shortly:
as §1

The target in test [22] is Calcium/calmodulin-dependent protein kinase kinase 2 (Homo sapiens) (UniProt Q96RR4). Description: Inhibition of CAMKKB (unknown origin) at 250 nM by radioactive filter-binding assay. Put shortly: as §1
Test [23] has as its target Mitogen-activated protein kinase kinase kinase 7 (Homo sapiens) (UniProt O43318). Description: Inhibition of TAK1 (unknown origin) at 250 nM by radioactive filter-binding assay. Put shortly: as §1
In test [24] the target is T1, Vascular endothelial growth factor receptor (Homo sapiens). Description: Inhibition of VEGFR (unknown origin) at 250 nM by radioactive filter-binding assay. The test is classed as protein assay. Put shortly: as §1
Test [25] concerns the target High affinity nerve growth factor receptor (Homo sapiens) (UniProt P04629). Put plainly: Inhibition of TRKA (unknown origin) at 250 nM by radioactive filter-binding assay. Put shortly:
as §1

For test [26], the target named is Tyrosine-protein kinase Lck (Homo sapiens) (UniProt P06239). Description: Inhibition of LCK (unknown origin) at 250 nM by radioactive filter-binding assay. Put shortly:
as §1

Test [27] concerns the target Dual specificity tyrosine-phosphorylation-regulated kinase 1A (Homo sapiens) (UniProt Q13627). Put plainly: Inhibition of DYRK1A (unknown origin) at 250 nM by radioactive filter-binding assay. Put shortly:
as §1

In test [28] the target is T2, AMP-activated protein kinase, AMPK (Homo sapiens). Put plainly: Inhibition of AMPK (unknown origin) at 250 nM by radioactive filter-binding assay. The test is classed as protein-complex assay. Put shortly:
as §1

Calls of active or inactive are those of the source. The rule behind the calls is not given here.

Serine/threonine-protein kinase D1 (Homo sapiens), sequence (Q15139 whole entry): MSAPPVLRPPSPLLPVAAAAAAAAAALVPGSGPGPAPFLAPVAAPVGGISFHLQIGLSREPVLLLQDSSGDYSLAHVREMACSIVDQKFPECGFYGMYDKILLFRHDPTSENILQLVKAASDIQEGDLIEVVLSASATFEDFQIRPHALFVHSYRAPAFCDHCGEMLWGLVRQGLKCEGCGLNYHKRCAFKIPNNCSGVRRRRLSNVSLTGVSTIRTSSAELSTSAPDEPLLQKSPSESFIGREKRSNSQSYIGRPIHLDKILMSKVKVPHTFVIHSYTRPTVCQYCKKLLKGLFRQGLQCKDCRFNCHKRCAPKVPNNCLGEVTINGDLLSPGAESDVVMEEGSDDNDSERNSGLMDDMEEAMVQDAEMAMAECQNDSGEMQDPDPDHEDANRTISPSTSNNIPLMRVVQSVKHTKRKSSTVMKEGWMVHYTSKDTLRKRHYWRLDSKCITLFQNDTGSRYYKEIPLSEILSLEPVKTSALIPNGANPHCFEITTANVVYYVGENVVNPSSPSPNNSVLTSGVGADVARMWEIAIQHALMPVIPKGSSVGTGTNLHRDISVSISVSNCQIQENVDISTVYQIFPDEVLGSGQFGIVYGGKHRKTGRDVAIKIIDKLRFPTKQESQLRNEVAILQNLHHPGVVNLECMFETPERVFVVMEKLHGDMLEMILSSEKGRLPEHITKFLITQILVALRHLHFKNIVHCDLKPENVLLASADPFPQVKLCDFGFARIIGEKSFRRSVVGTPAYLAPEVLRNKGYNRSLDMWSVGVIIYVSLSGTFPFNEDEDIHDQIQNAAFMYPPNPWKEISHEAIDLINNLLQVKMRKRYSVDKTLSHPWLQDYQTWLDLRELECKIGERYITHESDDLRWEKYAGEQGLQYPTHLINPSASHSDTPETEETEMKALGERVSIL
High affinity nerve growth factor receptor (Homo sapiens), sequence (P04629 33-796 limits assumed): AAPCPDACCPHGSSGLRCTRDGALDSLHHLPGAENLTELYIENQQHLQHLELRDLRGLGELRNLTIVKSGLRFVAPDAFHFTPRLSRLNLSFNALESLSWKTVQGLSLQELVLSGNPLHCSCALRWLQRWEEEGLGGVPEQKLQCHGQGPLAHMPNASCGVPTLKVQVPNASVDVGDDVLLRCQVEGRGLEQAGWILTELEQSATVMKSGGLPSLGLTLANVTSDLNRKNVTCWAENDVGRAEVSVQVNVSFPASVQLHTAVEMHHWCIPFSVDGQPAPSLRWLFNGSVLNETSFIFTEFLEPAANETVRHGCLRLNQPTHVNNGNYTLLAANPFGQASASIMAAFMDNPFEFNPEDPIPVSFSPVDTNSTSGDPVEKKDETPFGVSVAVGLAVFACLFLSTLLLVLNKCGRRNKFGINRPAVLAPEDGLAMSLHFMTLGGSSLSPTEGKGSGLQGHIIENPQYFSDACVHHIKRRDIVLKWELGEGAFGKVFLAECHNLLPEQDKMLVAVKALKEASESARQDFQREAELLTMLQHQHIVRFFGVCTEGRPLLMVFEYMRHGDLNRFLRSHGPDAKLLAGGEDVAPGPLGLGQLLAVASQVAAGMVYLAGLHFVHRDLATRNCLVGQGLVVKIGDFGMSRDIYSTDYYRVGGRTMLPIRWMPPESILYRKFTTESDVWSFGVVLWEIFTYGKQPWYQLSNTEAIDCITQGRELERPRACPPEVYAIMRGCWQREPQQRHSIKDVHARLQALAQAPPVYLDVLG
Tyrosine-protein kinase JAK2 (Homo sapiens), sequence (O60674 whole entry): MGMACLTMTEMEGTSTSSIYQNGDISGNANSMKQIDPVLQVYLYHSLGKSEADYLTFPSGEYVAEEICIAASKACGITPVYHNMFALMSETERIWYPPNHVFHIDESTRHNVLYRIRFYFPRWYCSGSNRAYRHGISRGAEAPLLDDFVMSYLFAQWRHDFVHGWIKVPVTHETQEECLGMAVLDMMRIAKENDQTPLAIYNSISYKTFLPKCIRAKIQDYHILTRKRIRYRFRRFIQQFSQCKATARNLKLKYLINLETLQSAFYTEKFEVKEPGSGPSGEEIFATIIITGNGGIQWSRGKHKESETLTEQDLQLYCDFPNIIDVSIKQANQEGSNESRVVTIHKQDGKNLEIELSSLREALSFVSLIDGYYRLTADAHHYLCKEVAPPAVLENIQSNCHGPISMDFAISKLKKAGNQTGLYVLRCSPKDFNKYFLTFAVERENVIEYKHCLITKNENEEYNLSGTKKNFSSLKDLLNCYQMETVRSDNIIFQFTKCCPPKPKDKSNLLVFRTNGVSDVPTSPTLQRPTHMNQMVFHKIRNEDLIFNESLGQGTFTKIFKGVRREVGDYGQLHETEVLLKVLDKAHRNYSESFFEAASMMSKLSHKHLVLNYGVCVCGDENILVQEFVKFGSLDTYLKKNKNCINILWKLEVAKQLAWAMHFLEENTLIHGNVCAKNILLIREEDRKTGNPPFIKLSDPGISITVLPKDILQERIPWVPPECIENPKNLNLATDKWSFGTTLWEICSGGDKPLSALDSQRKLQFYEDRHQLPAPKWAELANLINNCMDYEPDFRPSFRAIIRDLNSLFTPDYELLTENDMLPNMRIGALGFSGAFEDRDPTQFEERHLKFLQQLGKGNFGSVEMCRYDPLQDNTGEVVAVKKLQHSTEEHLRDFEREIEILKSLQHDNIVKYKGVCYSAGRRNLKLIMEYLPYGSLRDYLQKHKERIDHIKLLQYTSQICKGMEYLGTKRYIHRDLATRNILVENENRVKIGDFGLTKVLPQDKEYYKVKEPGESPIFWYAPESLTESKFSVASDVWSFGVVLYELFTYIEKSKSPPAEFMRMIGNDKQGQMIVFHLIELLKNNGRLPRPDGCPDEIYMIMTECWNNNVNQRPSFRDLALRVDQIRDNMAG
SRSF protein kinase 1 (Homo sapiens), sequence (Q96SB4 whole entry): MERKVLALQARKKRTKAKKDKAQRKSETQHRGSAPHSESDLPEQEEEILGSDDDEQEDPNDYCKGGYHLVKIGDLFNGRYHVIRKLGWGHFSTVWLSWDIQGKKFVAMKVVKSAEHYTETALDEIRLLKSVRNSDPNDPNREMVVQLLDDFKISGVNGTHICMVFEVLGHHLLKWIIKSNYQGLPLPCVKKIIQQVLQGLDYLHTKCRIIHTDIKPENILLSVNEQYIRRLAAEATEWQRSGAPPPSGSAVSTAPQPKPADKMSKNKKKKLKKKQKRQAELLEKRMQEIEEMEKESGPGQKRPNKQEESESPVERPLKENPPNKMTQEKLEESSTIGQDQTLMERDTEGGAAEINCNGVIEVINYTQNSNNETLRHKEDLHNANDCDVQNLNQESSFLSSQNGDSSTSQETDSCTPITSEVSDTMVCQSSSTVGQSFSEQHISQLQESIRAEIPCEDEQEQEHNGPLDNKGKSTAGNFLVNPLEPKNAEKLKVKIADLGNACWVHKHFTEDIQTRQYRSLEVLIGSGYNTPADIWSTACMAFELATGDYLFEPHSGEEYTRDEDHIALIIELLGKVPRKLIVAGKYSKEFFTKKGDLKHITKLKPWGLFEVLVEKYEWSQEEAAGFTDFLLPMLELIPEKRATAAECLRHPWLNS
Proto-oncogene tyrosine-protein kinase Src (Homo sapiens), sequence (P12931 2-536 limits assumed): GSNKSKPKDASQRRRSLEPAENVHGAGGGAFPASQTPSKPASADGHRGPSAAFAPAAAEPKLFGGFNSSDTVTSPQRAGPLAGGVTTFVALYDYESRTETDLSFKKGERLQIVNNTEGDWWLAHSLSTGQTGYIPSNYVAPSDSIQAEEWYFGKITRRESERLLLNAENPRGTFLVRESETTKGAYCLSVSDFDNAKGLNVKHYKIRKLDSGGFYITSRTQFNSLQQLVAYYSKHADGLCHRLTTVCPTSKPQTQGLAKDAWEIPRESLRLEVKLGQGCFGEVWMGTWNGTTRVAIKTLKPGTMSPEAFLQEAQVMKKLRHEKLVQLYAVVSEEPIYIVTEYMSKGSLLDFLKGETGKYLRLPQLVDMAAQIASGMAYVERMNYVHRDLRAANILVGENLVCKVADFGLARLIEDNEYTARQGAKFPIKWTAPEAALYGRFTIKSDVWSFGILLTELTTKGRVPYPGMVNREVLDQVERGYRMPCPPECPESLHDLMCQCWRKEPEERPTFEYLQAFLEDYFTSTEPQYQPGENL
Serine/threonine-protein kinase Sgk1 (Homo sapiens), sequence (O00141 whole entry): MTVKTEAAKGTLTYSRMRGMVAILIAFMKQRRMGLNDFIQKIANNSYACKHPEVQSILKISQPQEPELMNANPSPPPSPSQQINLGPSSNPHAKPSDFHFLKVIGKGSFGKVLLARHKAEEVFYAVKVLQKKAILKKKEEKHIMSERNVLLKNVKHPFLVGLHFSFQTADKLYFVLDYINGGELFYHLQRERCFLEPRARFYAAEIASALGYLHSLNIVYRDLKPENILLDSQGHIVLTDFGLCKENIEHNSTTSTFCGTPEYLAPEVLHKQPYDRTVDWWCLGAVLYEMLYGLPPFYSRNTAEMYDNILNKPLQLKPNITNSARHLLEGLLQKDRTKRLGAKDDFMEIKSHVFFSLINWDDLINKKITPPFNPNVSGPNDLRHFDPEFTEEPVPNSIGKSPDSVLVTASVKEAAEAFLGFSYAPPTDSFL

Regarding `NCCCNc1nc(Nc2cccc(NC(=O)N3CCCC3)c2)ncc1I`, the result in test [1] was Active. The inhibition in test [2], in test [3], in test [4], in test [5], in [6] and in test [7] was over 80% each time. The inhibition in test [8] and in test [9] was over 80% throughout.

Take `c1ccc2c(Nc3cc(C4CCC4)[nH]n3)nc(Nc3ccc4[nH]cnc4c3)nc2c1`: the inhibition in test [10], in [11], in test [12], in test [13], in test [14] and in test [15] was over 80% throughout. For the same compound, the inhibition in test [16], in [17], in [18], in test [19], in test [20] and in test [21] was over 80% throughout. The inhibition in test [22], in [23], in test [24], in [25], in test [26] and in test [27] was over 80% each time. For the same compound, the inhibition – broadly, the drop in the measured response relative to a control, in per cent – in test [28] is over 80%.

The record behind these values is ChEMBL document CHEMBL3603808, “Discovery and structure of a new inhibitor scaffold of the autophagy initiating kinase ULK1” (Bioorg Med Chem, 2015).
